Measured values published in publication PMC2847577 (Molecular cell, 2009).
Residue numbers refer to the chain shown, from its start. Names and notes keep the numbering of the source. Where two headings read alike, the source gives them in different places. No end group written: not given here.

How the values were obtained:
SPOP^MATH [1] = target: SPOP^MATH (Homo sapiens, UniProt O43791); assay: Surface Plasmon Resonance; type: binding; details: Surface Plasmon Resonance (BIACORE), wildtype SPOP^MATH
Method in brief: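 SPOP MATH domain expressed in E. coli BL21(DE3) GOLD as a GST fusion and purified by affinity, ion-exchange and gel-filtration chromatography. Binding of substrate-derived SPOP-binding-consensus peptides was measured by surface plasmon resonance on a BIACORE3000, and binding constants were reported.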

Puc^93-107 (Drosophila) = assay: SPR
Puc^1-390 (Drosophila) [2] = assay: AUC
Puc^1-390 (Drosophila) [3] = assay: AUC; remark: listed apart in the source
SPOP^MATH [4] = target: SPOP^MATH (human, UniProt O43791 28-166); assay: crystal structure
crystal structure = target: the molecule itself; assay: crystal structure
Cul3^NTD = Cul3^NTD (UniProt Q13618 1-384); assay: AUC
Sequence of Cul3^NTD (Q13618 1-384): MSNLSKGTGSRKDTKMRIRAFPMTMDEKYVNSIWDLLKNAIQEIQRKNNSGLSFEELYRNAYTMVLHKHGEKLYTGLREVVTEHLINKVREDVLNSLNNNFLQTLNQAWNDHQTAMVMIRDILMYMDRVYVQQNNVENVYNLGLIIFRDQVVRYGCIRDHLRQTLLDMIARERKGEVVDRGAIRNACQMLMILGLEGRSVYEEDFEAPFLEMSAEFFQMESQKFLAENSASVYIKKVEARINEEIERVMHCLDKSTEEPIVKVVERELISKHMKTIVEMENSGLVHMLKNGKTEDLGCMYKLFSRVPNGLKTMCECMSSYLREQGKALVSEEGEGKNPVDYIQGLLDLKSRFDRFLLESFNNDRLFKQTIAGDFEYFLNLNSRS

AUC = target: the molecule itself; assay: AUC

Ac-LACDEVTSTTSSSTA (N-terminus assumed) [Puc^93-107]
binding to SPOP^MATH (result in words) (SPOP^MATH [1]): sufficient for binding

DSTTEGTPADGFTVL [MacroH2A pep2]
binding to SPOP^MATH (result in words) (SPOP^MATH [1]): negligible binding

MacroH2A^166-179: Synthetic peptide for the MacroH2A SPOP-binding region, residues 166-179 (KAASADSTTEGTPAD)
binding to SPOP^MATH (result in words) (SPOP^MATH [1]): sufficient for binding

SPOP^MATH (from UniProt O43791 28-166) (domain or fragment)
Kd (Puc^93-107 (Drosophila)): 4 µM

SPOP^MATH-BTB+ (from UniProt O43791 28-329) (domain or fragment)
stoichiometry N (Puc^1-390 (Drosophila) [2]): 2 SPOP per Puc
stoichiometry N (Puc^1-390 (Drosophila) [3]): 2 SPOP per Puc

B1: Puc SBC1_pep1 (peptide)
peptide: DEVTSTTSSS
binding result (SPOP^MATH [4]): binds

B2: MacroH2A_pep1 (peptide)
peptide: KAASADSTTEGTPAD
binding result (SPOP^MATH [4]): binds

B3: Ci SBC2 peptide (peptide)
peptide: NTLFPDVSSSTH
binding result (SPOP^MATH [4]): binds

B4: SPOP^BTB+ (domain or fragment, human, UniProt O43791 172-329, looked up)
chain: GQNTMNMVKVPECRLADELGGLWENSRFTDCCLCVAGQEFQAHKAILAARSPVFSAMFEHEMEESKKNRVEINDVEPEVFKEMMCFIYTGKAPNLDKMADDLLAAADKYALERLKVMCEDALCSNLSVENAAEILILADLHSADQLKTQAVDFINYHA
binding result (crystal structure): binds
stoichiometry N (Cul3^NTD): 1 SPOP per Cul3 (2:2)

B5: SPOP^BTB+ L186D, L190D, L193D, I217K (domain or fragment, human, UniProt O43791 172-329, looked up)
chain: B4 chain with L15D, L19D, L22D, I46K
stoichiometry N (Cul3^NTD): 1 SPOP per Cul3 (1:1)

B6: Gig^1-258 (domain or fragment, human, UniProt Q9H2C0 1-258, looked up)
chain: MAEGSAVSDPQHAARLLRALSSFREESRFCDAHLVLDGEEIPVQKNILAAASPYIRTKLNYNPPKDDGSTYKIELEGISVMVMREILDYIFSGQIRLNEDTIQDVVQAADLLLLTDLKTLCCEFLEGCIAAENCIGIRDFALHYCLHHVHYLATEYLETHFRDVSSTEEFLELSPQKLKEVISLEKLNVGNERYVFEAVIRWIAHDTEIRKVHMKDVMSALWVSGLDSSYLREQMLNEPLVREIVKECSNIPLSQPQQ
modifications: selenomethionines (structure phased by SAD)
binding result (crystal structure): binds

B7: SPOP^MATH-BTB+ (domain or fragment, human, UniProt O43791 28-329, looked up)
chain: KVVKFSYMWTINNFSFCREEMGEVIKSSTFSSGANDKLKWCLRVNPKGLDEESKDYLSLYLLLVSCPKSEVRAKFKFSILNAKGEETKAMESQRAYRFVQGKDWGFKKFIRRDFLLDEANGLLPDDKLTLFCEVSVVQDSVNISGQNTMNMVKVPECRLADELGGLWENSRFTDCCLCVAGQEFQAHKAILAARSPVFSAMFEHEMEESKKNRVEINDVEPEVFKEMMCFIYTGKAPNLDKMADDLLAAADKYALERLKVMCEDALCSNLSVENAAEILILADLHSADQLKTQAVDFINYHA
binding result (AUC): binds

B8: SPOP^BTB (domain or fragment, human, UniProt O43791 173-297, looked up)
chain: QNTMNMVKVPECRLADELGGLWENSRFTDCCLCVAGQEFQAHKAILAARSPVFSAMFEHEMEESKKNRVEINDVEPEVFKEMMCFIYTGKAPNLDKMADDLLAAADKYALERLKVMCEDALCSNL
stoichiometry N (Cul3^NTD): 1 SPOP per Cul3 (2:2)
